Measured values published in paper PMC2112435 (The Journal of Cell Biology, 1983).

Key:
[1] = system: polymorphonuclear leukocytes (PMNs); experiment: 3H-FNLLP peptide uptake and release by PMN monolayers; format: cell-based, rabbit
[2] = system: polymorphonuclear leukocytes (PMNs); details: chemotactic peptide taken up by PMNs; cited from earlier work
[3] = system: polymorphonuclear leukocytes (PMNs); experiment: 125I-BSA uptake and release of TCA-precipitable BSA by PMNs; format: cell-based, rabbit; details: for k2, rate constant of further processing / k3, rate constant of release of intact material / k3/k2 + k3 / Rate constant for depletion of Ap: Table I
Method in brief: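 Rabbit PMNs in HBSS with 2.4 mg/ml HEPES, 3.3×10^6 cells/ml, settled 15 min at 23°C as a monolayer. Incubated 30 min at 37°C with ¹²⁵I-BSA (6.5 μCi/ml), 1% unlabeled BSA and 2×10^-8 M unlabeled FNLLP to stimulate pinocytosis. Washed 10 min at 4°C, then held in fresh HBSS at 37°C or 4°C for varied times. Medium assayed for TCA-precipitable counts. k3 (release) and k2 (digestion/storage) taken from a kinetic pinosome model.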

[4] = Table I line 2, 2 x 10-0 M/L as printed
[5] = Table I line 4, 2 X 10^-5 M/L as printed (second time)

Substance: N-formyinorleucylleucylphenylalanme [FNLLP]
- rate constant of filling the reversible pinocytic pool ([1]; 2 x 10^-8 M 3H-FNLLP, 37C (Fig. 10)): 0.165 min⁻¹
- k2, rate constant of further processing (digestion or storage) ([1]; Table I line 1, 2 X 10^-5 M/L): 0.097 min⁻¹
- k3, rate constant of release of intact peptide ([1]; Table I line 1, 2 X 10^-5 M/L): 0.101 min⁻¹
- k3/k2 + k3 ([1]; Table I line 1, 2 X 10^-5 M/L): 0.51
- k3, rate constant of release of intact peptide [1, 4]: 0.095 min⁻¹
- k3/k2 + k3 [1, 4]: 0.50
- k2, rate constant of further processing (digestion or storage) ([1]; Table I line 3, 2 X 10^-7 M/L): 0.117 min⁻¹
- k3, rate constant of release of intact peptide ([1]; Table I line 3, 2 X 10^-7 M/L): 0.081 min⁻¹
- k3/k2 + k3 ([1]; Table I line 3, 2 X 10^-7 M/L): 0.41
- k2, rate constant of further processing (digestion or storage) [1, 5]: 0.131 min⁻¹
- k3, rate constant of release of intact peptide [1, 5]: 0.067 min⁻¹
- k3/k2 + k3 [1, 5]: 0.34
- k2, rate constant of further processing (digestion or storage) ([1]; Table I line 5, 2 X 10^-9 M/L): 0,128 min-1
- k3, rate constant of release of intact peptide ([1]; Table I line 5, 2 X 10^-9 M/L): 0,070 min-1
- k3/k2 + k3 ([1]; Table I line 5, 2 X 10^-9 M/L): 0.35
- probability that pinocytosed material will be released intact, ratio k3/(k2 + k3) ([1]; estimate from Table I): approximately 0.5
- t1/2 of release of accumulated peptide as intact peptide ([1]; inhibitor cocktail (5 mM 2-deoxy-D-glucose, 1 mM sodium fluoride, 0.3 M sucrose, glucose-free HBSS), 37C, 2 x 10^-8 M 3H-FNLLP): 4 min
- time at which the amount of peptide accumulated reaches a plateau ([1]; inhibitor cocktail, 2 x 10^-8 M 3H-FNLLP, 37C (Fig. 5)): ~ 15 min
- rate constant of release of intact peptide ([1]; inhibitor cocktail, 37C, 2 x 10^-8 M 3H-FNLLP): 0.173 min⁻¹
- t1/2 of release as digested peptide [2]: 23 min

Substance: BSA: bovine serum albumin (fatty-acid-free), iodinated by the chloramine-T method, pinocytic marker
- k2, rate constant of further processing ([3]; BSA 1.5 X 101 cpm/L as printed): 0.080 min⁻¹
- k3, rate constant of release of intact material ([3]; BSA 1.5 X 101 cpm/L as printed): 0,103 min-1
- k3/k2 + k3 ([3]; BSA 1.5 X 101 cpm/L as printed): 0.56
- k2, rate constant of further processing ([3]; BSA 3.7 X 109 cpm/L): 0,076 min-1
- k3, rate constant of release of intact material ([3]; BSA 3.7 X 109 cpm/L): 0.108 min⁻¹
- k3/k2 + k3 ([3]; BSA 3.7 X 109 cpm/L): 0.59
- Rate constant for depletion of Ap ([3]; BSA concentration 1.5 X 101 cpm/L as printed): 0.182 min⁻¹
- Rate constant for depletion of Ap ([3]; BSA concentration 3.7 X 109 cpm/L): 0.182 min⁻¹
- rate constant of release of TCA-precipitable BSA ([3]; as Fig. 4, release at 37C): 0.182 min⁻¹
- half-life of release of intact material ([3]; uptake primarily via bulk-fluid-phase): ~4 min
